Assay results taken from ChEMBL document CHEMBL1148645, “Imino-tetrahydro-benzothiazole derivatives as p53 inhibitors: discovery of a highly potent in vivo inhibitor and its action mechanism” (J Med Chem, 2006).
The source made the active and inactive calls. The calls are words filed in the database; no cut-off is given here.

Target: Cellular tumor antigen p53 (Mus musculus) (UniProt P02340)
Test: Inhibition of p53-mediated increase in p21/WAF1 level at 300 nM
Assay type: functional
Settings: filed as antagonist
Summary of the method: (§1)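 Wild-type E15 mouse cortical neurons were kept 3 days in vitro in neurobasal/B27 and treated with etoposide to trigger p53 activation. Time-course and concentration-dependent experiments were run. p21/WAF1 protein was detected by western blot of total extracts made in boiling SDS/Tris buffer.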

Cellular tumor antigen p53 (Mus musculus), sequence (P02340 whole entry): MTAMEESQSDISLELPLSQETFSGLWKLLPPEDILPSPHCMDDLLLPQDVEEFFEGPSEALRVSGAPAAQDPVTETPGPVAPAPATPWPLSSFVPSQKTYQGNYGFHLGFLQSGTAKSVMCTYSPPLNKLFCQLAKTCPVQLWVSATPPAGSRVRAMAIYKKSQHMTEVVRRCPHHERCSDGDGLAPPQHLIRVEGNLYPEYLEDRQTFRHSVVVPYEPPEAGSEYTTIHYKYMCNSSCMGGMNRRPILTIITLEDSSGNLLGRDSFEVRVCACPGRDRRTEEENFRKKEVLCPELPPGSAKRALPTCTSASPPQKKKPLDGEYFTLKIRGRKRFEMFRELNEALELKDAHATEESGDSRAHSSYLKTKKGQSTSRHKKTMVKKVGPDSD

Activity	Structure (SMILES)
Antagonist	Br.N=c1sc2c(n1CC(=O)c1ccc([N+](=O)[O-])cc1)CCCC2
Antagonist	Br.Cc1ccc(C(=O)Cn2c3c(sc2=N)CCCC3)cc1

Test system: Cortical neurone
Test: Inhibition of etoposide-induced death of mouse E15.5 cortical neurones
Assay type: functional
Settings: not given
Summary of the method: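 Primary cortical neurons from E15 wild-type mouse embryos were exposed to etoposide at 1.25 and 2.5 µM, with compound alongside DMSO. Etoposide alone served as the control. Live cells were stained with calcein-AM for 45 min, quenched with hemoglobin, and whole wells were imaged and counted automatically. Survival is relative to untreated cultures set to 100%. At least six independent experiments were run, each in triplicate.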

Structure (SMILES)	Activity
Br.N=c1sc2c(n1CC(=O)c1ccc([N+](=O)[O-])cc1)CC1CCCCC1C2 (stereo not given)	Active
Br.N=c1sc2c(n1CC(=O)c1ccc([N+](=O)[O-])cc1)CCCC2	Active
Br.Cc1ccc(C(=O)Cn2c3c(sc2=N)CC2CCCCC2C3)cc1 (stereo not given)	inactive
Br.COc1ccc(C(=O)Cn2c3c(sc2=N)CCCC3)cc1	inactive
Br.N=c1sc2c(n1C/C(=N/O)c1ccc([N+](=O)[O-])cc1)CCCC2	inactive
Br.Cc1ccc(C(=O)Cn2c3c(sc2=N)CCCCC3)cc1	inactive
Br.Cc1ccc(C(=O)Cn2c3c(sc2=N)CCCC3)cc1	Active

Same assay, conditions: read-out: ED50 (the source's name)

Structure (SMILES)	EC50
O=[N+]([O-])c1ccc(-c2cn3c4c(sc3n2)CCCC4)cc1	30 nM

Organism: Mus musculus
Test: Toxicity against mouse E15.5 cortical neurones at 10 uM
Settings: in vitro
Summary of the method: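 E15 mouse primary cortical neurons were cultured in neurobasal/B27 and exposed to compound at 10 µM. Live cells were counted after calcein-AM staining, with hemoglobin quench and whole-well imaging. Each experiment was repeated at least six times.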

Structure (SMILES)	Activity
Br.N=c1sc2c(n1CC(=O)c1ccc([N+](=O)[O-])cc1)CC1CCCCC1C2 (stereo not given)	Non-toxic
Br.COc1ccc(C(=O)Cn2c3c(sc2=N)CC2CCCCC2C3)cc1 (stereo not given)	Non-toxic
Br.N=c1sc2c(n1CC(=O)c1ccc([N+](=O)[O-])cc1)CCCC2	Non-toxic
Br.Cc1ccc(C(=O)Cn2c3c(sc2=N)CC2CCCCC2C3)cc1 (stereo not given)	Non-toxic
Br.COc1ccc(C(=O)Cn2c3c(sc2=N)CCCC3)cc1	Non-toxic
O=[N+]([O-])c1ccc(-c2cn3c4c(sc3n2)CC2CCCCC2C4)cc1 (stereo not given)	Non-toxic
O=[N+]([O-])c1ccc(-c2cn3c4c(sc3n2)CCCC4)cc1	Non-toxic
Br.N=c1sc2c(n1C/C(=N/O)c1ccc([N+](=O)[O-])cc1)CCCC2	Non-toxic
Br.Cc1ccc(C(=O)Cn2c3c(sc2=N)CCCCC3)cc1	Non-toxic

Target: Cellular tumor antigen p53 (Mus musculus) (UniProt P02340)
Test: Inhibition of p53-mediated increase in p21/WAF1 level at 30 nM
Assay type: functional
Settings: filed as antagonist
Summary of the method: as §1

Activity	Structure (SMILES)
Antagonist	O=[N+]([O-])c1ccc(-c2cn3c4c(sc3n2)CCCC4)cc1

Organism: Rattus norvegicus
Test: Protection against axotomy-induced RGC apoptosis in Wistar rat intravitreally injected with 0.06 uM
Assay type: functional
Settings: not given
Summary of the method: (§2)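 Adult male Wistar rats (300-400 g) had the optic nerve transected, and RGCs were retrogradely labeled with FluoroGold placed on the stump. Compound or vehicle (DMSO 2%), 3 µL, was injected intravitreally on days 0, 3 and 7. Eyes were taken on day 14 and retinas flat-mounted. FG-positive RGCs were counted blind in fields at three eccentricities. Groups had n = 3-6, with DMSO as baseline; results are given as mean ± sem.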

Structure (SMILES)	Activity
Br.N=c1sc2c(n1CC(=O)c1ccc([N+](=O)[O-])cc1)CCCC2	150%
Br.Cc1ccc(C(=O)Cn2c3c(sc2=N)CCCC3)cc1	98%

Same assay, conditions: in the assay text read “6 uM” for “0.06 uM”

Structure (SMILES)	Activity
O=[N+]([O-])c1ccc(-c2cn3c4c(sc3n2)CCCC4)cc1	inactive

Organism: Rattus norvegicus
Test: Protection against axotomy-induced RGC apoptosis in Wistar rat intravitreally injected with 6 uM
Assay type: functional
Settings: not given
Summary of the method: as §2

Structure (SMILES)	Activity
O=[N+]([O-])c1ccc(-c2cn3c4c(sc3n2)CCCC4)cc1	inactive
Br.Cc1ccc(C(=O)Cn2c3c(sc2=N)CCCC3)cc1	131%
